# NPY2 pot ag – human NPY-Y2 potentiation or agonism, primary screen; P49146; activation, % at 3.6 µM; 0.45% of 220,000 active; cells expressing NPY-Y2, potentiator/agonist read-out; AID 1359; in the data active = activation above about 27%;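 note: cells stimulated with NPY near EC25 plus isoproterenol at EC100; 0% = vehicle plus submaximal agonist and 100% = vehicle plus saturating agonist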
# Target sequence (P49146 whole entry, looked up): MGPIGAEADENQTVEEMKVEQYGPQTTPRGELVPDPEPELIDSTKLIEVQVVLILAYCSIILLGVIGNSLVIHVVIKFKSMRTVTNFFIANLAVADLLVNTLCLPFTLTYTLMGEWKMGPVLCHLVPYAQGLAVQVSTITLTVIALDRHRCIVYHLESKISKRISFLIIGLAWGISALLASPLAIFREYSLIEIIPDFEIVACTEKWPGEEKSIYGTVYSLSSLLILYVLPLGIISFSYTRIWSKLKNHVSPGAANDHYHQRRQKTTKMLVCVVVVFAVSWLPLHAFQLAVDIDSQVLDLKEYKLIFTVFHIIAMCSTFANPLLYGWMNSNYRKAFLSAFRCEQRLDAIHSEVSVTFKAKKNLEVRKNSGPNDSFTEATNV
# NPY Y1 blocker – NPY-Y1 (human) receptor antagonism. HEK293-CNG Y1 cells, membrane potential fluorescence; NPY at EC95, then isoproterenol. AID 1040. inhibition, % at 3.6 µM. 1% of 200,000 active;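 active = inhibition above the campaign mean inhibition of all tested compounds plus 3 SD, cut at about 20% in these data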;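 note: 0% = DMSO wells given NPY plus isoproterenol and 100% = isoproterenol alone without NPY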
#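 Material: HEK293 Y1/CNG channel cell line; also added: NPY (25 nM), isoproterenol (1 µM), Ro 20-1724 (25 µM); doses: one concentration, 3.6 µM, in 0.4% DMSO; schedule: compound incubation 1 h at room temperature, readout 45 min post-stimulation; technique: membrane potential fluorescence; measure: fluorescence ratio normalized to % inhibition between controls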
# NPY Y2 blocker – NPY-Y2 (human) receptor antagonism | 0.99% of 140,000 active | P49146 | inhibition, % at 2.7 µM | NPY-Y2 expressing cells, antagonist mode | AID 793; in the data active = inhibition above about 17%;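 note: 0% = vehicle with agonist challenge and 100% = reference antagonist with challenge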
# NPY-Y1 PAM-ag – potentiators or agonists of human neuropeptide Y receptor Y1; P25929; NPY-Y1 expressing cells, potentiator/agonist activation; activation, % at 3.6 µM; 0.37% of 220,000 active; AID 1304; in the data active = activation above about 33%, passing the limit was not always enough;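 note: cells stimulated with NPY at EC10 then isoproterenol at EC100; 0% = low agonist plus stimulus and 100% = saturating agonist plus stimulus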
# NPY-Y2 pot conf – confirmation of human NPY-Y2 receptor potentiators or agonists | shares compounds with NPY2 pot ag | cell-based NPY-Y2 potentiator/agonist assay | activation, % at 3.6 µM | 20% of 450 active | AID 1539; in the data active = activation above about 33%
# NPY-Y1 potentiator – counter-screen for NPY-Y2 potentiators or agonists: NPY-Y1 potentiators or agonists; shares compounds with NPY2 pot ag; activation, % at 3.6 µM; 20% of 450 active; Y1 HEK293-CNG cells, membrane potential fluorescence; in the data active = activation above about 45%;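 note: cells stimulated with submaximal NPY then isoproterenol with phosphodiesterase inhibitor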
# NPY-Y1 agonist 2 – counter-screen for NPY-Y2 potentiators: agonists of human NPY-Y1 | shares compounds with NPY2 pot ag | HEK293 Y1-CNGC, membrane potential fluorescence, agonism | activation, % at 3.6 µM | 37% of 450 active | AID 1702;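 active = activation above the mean of DMSO-only control wells plus 3 SD, cut at about 18% in these data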;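 note: cells stimulated with 1 µM isoproterenol plus the PDE inhibitor Ro 20-1724; 0% = isoproterenol with DMSO and no NPY and 100% = 40 nM NPY; Y1 agonists lower the membrane potential dye signal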
# CNGC inh – blocks CNG channel activity, counter-screen for NPY-Y2 potentiators; shares compounds with NPY2 pot ag; HEK293-CNG parental, isoproterenol cAMP, membrane potential fluorescence; inhibition, % at 3.6 µM; 32% of 450 active;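 active = inhibition above the control-well mean plus 3 SD of those wells, cut at about 22% in these data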;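 note: 0% = DMSO with isoproterenol and 100% = DMSO without isoproterenol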
# Y2 agonist ctr – NPY-Y2 agonism, counter-screen for Y2 potentiators. shares compounds with NPY2 pot ag. HEK293 Y2/CNGC cells, membrane potential fluorescence, agonist mode. activation, % at 3.6 µM. 56% of 450 active;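 active = activation above the mean of solvent-only control wells plus 3 SD, cut at about 10% in these data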;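 note: cells stimulated by isoproterenol with no NPY added so direct agonism is tested; 0% = DMSO with isoproterenol alone and 100% = NPY at EC100 plus isoproterenol; agonism lowers probe fluorescence through less cAMP and CNG channel opening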
# * = called active by the depositor; x = no result shown. Most compounds without a hit are left out; they make up all but 1.8% or so of the library.
SMILES,NPY2 pot ag,NPY Y1 blocker,NPY Y2 blocker,NPY-Y1 PAM-ag,NPY-Y2 pot conf,NPY-Y1 potentiator,NPY-Y1 agonist 2,CNGC inh,Y2 agonist ctr
C=C(C)Cn1cnc2c(oc3nc4c(cc32)CCCC4)c1=O,1,x,x,7,x,x,x,x,x
FC(F)(F)c1cccc(NC(=S)NNC(=S)Nc2cccc(C(F)(F)F)c2)c1,54*,x,x,34,32,40,46*,44*,33*
O=C(O)c1ccc(Oc2c(C(F)(F)F)oc3cc(O)ccc3c2=O)cc1,39*,11,x,12,-1,-1,-13,0,-2
COc1ccc(NC(=O)CSc2nc(C)c3c(c2C#N)CCCC3)cc1,-8,5,2,-14,x,x,x,x,x
CCCCC1CCC(/C(N)=N/O)CC1 (centres undefined),-11,1,4,-10,x,x,x,x,x
Cc1ccc(S(=O)(=O)NC(C)(C)CSc2ccccn2)cc1,3,5,3,0,x,x,x,x,x
CCc1c(C)c(C#N)c2nc3ccccc3n2c1N(C)C,101*,7,0,-10,-14,-16,-29,-27,-16
O=C(NCc1cccc(Cl)c1)c1cc(COc2ccc3ncccc3c2)on1,37*,0,x,3,-2,-29,-10,-5,-1
COc1ccc2c(c1)C(=O)N(c1ccccc1C)C(=O)C2(C)C,21,1,x,-5,x,x,x,x,x
C=CCN1C(=O)/C(=C/c2ccc(OC(C)=O)c(OCC)c2[N+](=O)[O-])SC1=S,36*,4,x,10,14,-5,5,2,12*
O=S(=O)(Nc1cccc2ccccc12)c1cccc2nonc12,63*,x,x,19,-1,6,-3,-3,-2
CCOC(=O)C(=CNc1cc(C)nn1-c1ccc(C)cc1)C(=O)OCC,36*,9,13,15,2,-7,-7,-12,-2
CC(=O)N1CC(=O)N=C1SCC(=O)Nc1nc(C)c(-c2ccccc2)s1,37*,-6,x,36,25,35,41*,40*,28*
C=CCNC(=S)/N=c1/ccccn1CCC,-23,x,x,5,x,x,x,x,x
Cc1cccc(-n2c(N)cc(=O)nc2SCC(=O)Nc2cc(C)on2)c1,79*,3,2,34,-4,2,-5,-4,-8
Cc1ccccc1OCC(O)CN1CCC(C)CC1 (centres undefined),37*,-4,x,31,21,34,19*,3,42*
CCOc1ccc(-n2ccnc2SCC(=O)Nc2cc(C)on2)cc1,-4,-6,x,9,x,x,x,x,x
COc1ccc2c(=O)cc(-c3ccccc3F)oc2c1,-19,x,x,-28,x,x,x,x,x
O=C(N/N=C/c1ccc(OC(F)F)cc1)c1cccc(S(=O)(=O)N2CCOCC2)c1,57*,0,x,10,1,-3,3,3,10*
CC(=O)C(=Nc1ccc(Cl)cc1Cl)NNc1cccc(Cl)c1,33*,-7,-9,39,16,8,7,9,28*
CC(C)(C)c1ccc(OCC(O)CNC(=O)c2ccccc2C(=O)O)cc1 (centres undefined),-11,16,6,-54,x,x,x,x,x
Cc1ccc(F)cc1CNC(=O)c1cc(COc2ccc3ncccc3c2)on1,23,0,x,4,x,x,x,x,x
C=CCc1ccccc1OCC(O)CN1CCN(C(=O)OCC)CC1 (centres undefined),35*,3,8,31,11,13,20*,1,6
COCCCNC(=O)C1CCN(C(=O)c2cc3sccc3n2Cc2ccc(F)cc2)CC1,9,-2,0,18,x,x,x,x,x
CC(C)c1ccc(NS(=O)(=O)c2ccc3[nH]cc(C(=O)N4CCC(C(N)=O)CC4)c(=O)c3c2)cc1,39*,-11,-4,21,16,32,18*,14,12*
SMILES,NPY2 pot ag,NPY Y1 blocker,NPY Y2 blocker,NPY-Y1 PAM-ag,NPY-Y2 pot conf,NPY-Y1 potentiator,NPY-Y1 agonist 2,CNGC inh,Y2 agonist ctr
CC(C)c1ccc2oc(-c3ccc(NC(=O)c4ncn[nH]4)cc3)nc2c1,-4,-3,-1,16,x,x,x,x,x
CC(=O)Nc1cc(NC(C)=O)c(N=Nc2ccccc2)cc1C,-24,x,x,4,x,x,x,x,x
CCC(C)(C)NC(=O)C(c1cccn1C)N(Cc1ccccc1)C(=O)Cn1nnc2ccccc21 (centres undefined),61*,14,12,-77,-129,-200,-131,-127,-103
CC(C)N1CCN(Cc2cccc(-n3cccn3)c2)CC1CCO (centres undefined),-18,7,x,10,x,x,x,x,x
NC(=O)c1ccc2nc(NC(=O)c3ccc(N)cc3)sc2c1,31*,-5,x,23,11,14,18*,16,18*
CN1CCC/C1=C/C=C1\SC(=S)NC1=O,-3,-1,2,3,x,x,x,x,x
O=C(CSc1nc2ccccc2c(=O)n1Cc1ccc(Cl)cc1)NCc1cccs1,3,-1,13,7,x,x,x,x,x
COc1ccc(-c2nc3cnccn3c2Nc2ccc(C)cc2)cc1,29*,12,10,-15,47*,43,29*,27*,52*
O=C(NNc1ccc(C(F)(F)F)cc1[N+](=O)[O-])c1ccc(NS(=O)(=O)c2ccc(F)cc2)cc1,45*,-12,-6,38,58*,72*,62*,62*,62*
OC1(c2ccc(OC(F)F)cc2)CSC(=Nc2cccnc2)N1Cc1ccco1 (centres undefined),35*,-4,x,29,13,22,9,9,13*
CC(C)CC(c1nnnn1C(C)(C)C)N1CCN(C2CCCC2)CC1 (centres undefined),-15,13,17,-9,x,x,x,x,x
CC(C)(C)N(Cc1cc2ccccc2[nH]c1=O)C(=O)c1cccnc1,85*,-2,-1,14,-1,0,0,1,1
O=C(NC(NC(=S)Nc1cccc(Cl)c1)C(Cl)(Cl)Cl)OCc1ccccc1 (centres undefined),33*,-7,-1,15,20,35,30*,28*,34*
CCSc1nnc(NC(=O)CCNS(=O)(=O)c2cc(Br)cnc2N)s1,28*,1,-4,0,11,3,24*,16,24*
Cn1cc([N+](=O)[O-])c(C(=O)Nc2ccc(-c3nc4ccccc4o3)cc2)n1,14,x,x,32,x,x,x,x,x
O=C(NNc1cccc(Cl)n1)c1ccc(Cl)cc1Cl,-3,4,-1,12,x,x,x,x,x
CCOc1ccc(Nc2cc(Nc3ccccc3OCC)nc(C=C(C#N)C#N)n2)cc1,6,x,x,12,x,x,x,x,x
COCCNC(=O)[C@H](CSCc1ccccc1)N1Cc2ccccc2C1=O,102*,x,x,4,0,3,3,-1,5

# Screening results: PubChem, The Scripps Research Institute Molecular Screening Center
